In ChEMBL document CHEMBL1141193, “Design, synthesis, and biological evaluation of hybrid molecules containing alpha-methylene-gamma-butyrolactones and alpha-bromoacryloyl moieties” (J Med Chem, 2005):
Activity calls are given as the source filed them. The rule behind the calls is not given here.

Experiments:
Format in all cases: functional, cell-based
[1] = system: L1210; assay: In vitro antiproliferative activity against murine lymphocytic L1210 leukemia cell line; conditions: Mus musculus
How it was run: (§1)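 Exponentially growing cells in RPMI 1640 with 10% FCS, 2 mM L-glutamine, […] and penicillin/streptomycin. Exposed to increasing drug concentrations, diluted from a 1 mg/mL DMSO stock. Cell number per mL was counted by Coulter counter after 48 h, using duplicate cultures per concentration and at least three repeats. IC50 = 50% growth inhibition versus untreated controls, reported as mean ± SE.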

[2] = system: K562; assay: In vitro antiproliferative against human chronic myelogenous K562 cell line; how it was run: as §1
[3] = system: HL-60; assay: DNA fragmentation in HL60 cells by ethidium bromide staining at 1 uM for 12 hrs; conditions: Homo sapiens
[4] = system: HL-60; assay: PARP hydrolysis in HL60 cells by an immunoblot assay; conditions: Homo sapiens
How it was run: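 HL-60 cell lysates, equal protein per lane, were run on SDS-PAGE and blotted with an anti-PARP monoclonal antibody to detect PARP cleavage. Etoposide was the positive control.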

[5] = system: HL-60; assay: Cytochrome c release in HL60 cells by immunoblotting at 1 uM; conditions: Homo sapiens
How it was run: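 HL-60 cells treated with 1 or 3 µM compound and harvested at 12 h. Cytosolic lysates were immunoblotted with anti-cytochrome c antibody, looking for the 15 kDa band. β-actin served as loading control.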

[6] = system: HL-60; assay: Condensation of chromatin in HL60 cells at 1 uM for 12 hrs; conditions: Homo sapiens
How it was run: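 HL-60 cells exposed to 1 µM compound for 12 h, then DNA stained with Hoechst 33258. Chromatin condensation and apoptotic bodies were examined by fluorescence microscopy. Apoptotic nuclei were counted quantitatively in triplicate, and the experiment was repeated once.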

[7] = system: HL-60; assay: In vitro antiproliferative activity against human HL60 myeloid leukemia cell line by MTT assay
[8] = system: PBMC; assay: In vitro antiproliferative activity against human PBM cell line by MTT assay
How it was run: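 PBMCs isolated from anticoagulant-treated blood of healthy human donors. Cells were cultured with or without compound for 24 h, and growth was read by MTT dye-reduction assay. IC50 taken from dose-response curves of at least two independent experiments, each in triplicate determinations, as mean ± SE.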

In the case of `C=C1CC(COc2cc(C(=O)O)n(C)n2)(c2ccc(Cl)cc2)OC1=O` (configuration not stated), the IC50 [1] is reported as > 10000 nM and the IC50 [2] is reported as > 10000 nM.

`C=C(Br)C(=O)Nc1ccc2[nH]c(C(=O)NCCNC(=O)c3cc(OCC4(c5ccccc5)CC(=C)C(=O)O4)nn3C)cc2c1` (configuration not stated) was tested, and the IC50 [1] was 850 nM and the IC50 [2] was 630 nM.

`C=C(Br)C(=O)Nc1ccc2oc(C(=O)NCCNC(=O)c3cc(OCC4(c5ccc(-c6ccccc6)cc5)CC(=C)C(=O)O4)nn3C)cc2c1` (configuration not stated) was tested, and the IC50 [1] was 270 nM and the IC50 [2] was 410 nM.

With `C=C1CC(COc2cc(C(=O)O)n(C)n2)(c2ccc(-c3ccccc3)cc2)OC1=O` (configuration not stated) the IC50 [1] was > 10000 nM and the IC50 [2] was > 10000 nM.

`C=C(Br)C(=O)Nc1ccc2oc(C(=O)O)cc2c1` was tested, and the IC50 [1] was 2950 nM and the IC50 [2] was 7250 nM.

`C=C1CC(COc2cc(C(=O)O)n(C)n2)(c2ccccc2)OC1=O` (configuration not stated) was tested, and the IC50 [1] was > 10000 nM and the IC50 [2] was > 10000 nM.

For `C=C(Br)C(=O)Nc1ccc2sc(C(=O)O)cc2c1`, the IC50 [1] was 4500 nM and the IC50 [2] was 5000 nM.

`C=C(Br)C(=O)Nc1ccc2sc(C(=O)NCCNC(=O)c3cc(OCC4(c5ccccc5)CC(=C)C(=O)O4)nn3C)cc2c1` (configuration not stated) was tested, and the IC50 [1] was 290 nM and the IC50 [2] was 270 nM.

`C=C(Br)C(=O)Nc1ccc2[nH]c(C(=O)O)cc2c1` showed an IC50 [1] of 4300 nM and an IC50 [2] of 5600 nM.

Work on `C=C(Br)C(=O)Nc1ccc2sc(C(=O)NCCNC(=O)c3cc(OCC4(C)CC(=C)C(=O)O4)nn3C)cc2c1` (configuration not stated) yielded an IC50 [1] of 840 nM and an IC50 [2] of 1020 nM.

`C=C(Br)C(=O)Nc1ccc2c(c1)cc(C(=O)O)n2C` showed an IC50 [1] of 2070 nM and an IC50 [2] of 3370 nM.

`C=C(Br)C(=O)Nc1ccc2c(c1)cc(C(=O)NCCNC(=O)c1cc(OCC3(c4ccccc4)CC(=C)C(=O)O3)nn1C)n2C` (configuration not stated) was tested, and the Activity [3] was “Active”, the Activity [4] was “Active” and the Activity [5] was “Active”. The Activity [6] was “Active”, the IC50 [1] was 50 nM and the IC50 [2] was 80 nM. The IC50 [7] was 110 nM and the IC50 [8] was 2520 nM.

`C=C(Br)C(=O)Nc1ccc2sc(C(=O)NCCNC(=O)c3cc(OCC4(c5ccc(Cl)cc5)CC(=C)C(=O)O4)nn3C)cc2c1` (configuration not stated) was tested, and the Activity [3] was “Active”, the Activity [4] was “Active” and the Activity [5] was “Active”. The Activity [6] was “Active”, the IC50 [1] was 260 nM and the IC50 [2] was 410 nM. It also gave an IC50 [7] of 290 nM and an IC50 [8] of 6820 nM.

For `C=C(Br)C(=O)Nc1ccc2oc(C(=O)NCCNC(=O)c3cc(OCC4(c5ccccc5)CC(=C)C(=O)O4)nn3C)cc2c1` (configuration not stated), the Activity [3] was “Active”, the Activity [4] was “Active” and the Activity [5] was “Active”. The Activity [6] was “Active”, the IC50 [1] was 310 nM and the IC50 [2] was 420 nM. It also gave an IC50 [7] of 270 nM and an IC50 [8] of 5440 nM.

`C=C(Br)C(=O)Nc1ccc2[nH]c(C(=O)NCCNC(=O)c3cc(OCC4(c5ccc(-c6ccccc6)cc5)CC(=C)C(=O)O4)nn3C)cc2c1` (configuration not stated) showed an IC50 [1] of 360 nM and an IC50 [2] of 480 nM.

`C=C(Br)C(=O)Nc1ccc2oc(C(=O)NCCNC(=O)c3cc(OCC4(c5ccc(Cl)cc5)CC(=C)C(=O)O4)nn3C)cc2c1` (configuration not stated) was tested, and the IC50 [1] was 550 nM and the IC50 [2] was 710 nM.

For `C=C1CC(C)(COc2cc(C(=O)O)n(C)n2)OC1=O` (configuration not stated), the IC50 [1] was > 10000 nM and the IC50 [2] was > 10000 nM.

With `C=C(Br)C(=O)Nc1ccc2sc(C(=O)NCCNC(=O)c3cc(OCC4(c5ccc(-c6ccccc6)cc5)CC(=C)C(=O)O4)nn3C)cc2c1` (configuration not stated) the Activity [3] was “Active”, the Activity [4] was “Active” and the Activity [5] was “Active”. The Activity [6] was “Active”, the IC50 [1] was 290 nM and the IC50 [2] was 380 nM. The IC50 [7] was 360 nM and the IC50 [8] was 8610 nM.

For `C=C(Br)C(=O)Nc1ccc2c(c1)cc(C(=O)NCCNC(=O)c1cc(OCC3(c4ccc(-c5ccccc5)cc4)CC(=C)C(=O)O3)nn1C)n2C` (configuration not stated), the IC50 [1] was 280 nM and the IC50 [2] was 360 nM.
